High-throughput results deposited in PubChem BioAssay by Sanford-Burnham Center for Chemical Genomics.
HKDC1 activator – HKDC1 (human) hexokinase activation; AID 493187; recombinant HKDC1, G6PDH/diaphorase resazurin fluorescence; hits give low values; 340,000 compounds, 0.056% hits; activity change, negative = activation, % at 20 µM;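 active = activation of 40% or more at 20 µM, a change of -40% or lower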
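Material – in-house human HKDC1 enzyme, G6PDH and diaphorase coupling enzymes · Input – HKDC1 at 5 µg/mL final · Buffer or medium – pH 8.0 Tris with MgCl2 · Dosing – single compound dose of 20 µM, 1% DMSO final · Incubation – 90 min, room temperature · Technique – resorufin fluorescence from 100 µM resazurin, NADP 1 mM, Ex 525/Em 613 nm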
An asterisk follows results filed as active. These entries were drawn from the full list.

COC(=O)CCC(=O)OC1(C)C(=O)C2=CN(c3ccccc3)C(c3ccc(OC)cc3)=CC2=C(Br)C1=O (stereo not given) was read as HKDC1 activator 38.2.
C=CC(=O)N1C/C(=C/c2ccccc2)C(=O)/C(=C\c2ccccc2)C1 was read as HKDC1 activator 37.5.
`COCc1cc(SC2CCCCC2)nc(C)n1` gave HKDC1 activator 45.5.
Screening CCCCNCCOCCOc1ccccc1-c1ccccc1 returned HKDC1 activator -58.9*.
Screening Cc1cc(/C=C\c2ccc3cc(N(C)C)ccc3[n+]2C)c(C)n1-c1ccccc1 returned HKDC1 activator 36.7.
Cc1ccc(-c2ccc(/C=C3\C(=O)ON=C3c3ccccc3)o2)c([N+](=O)[O-])c1 was read as HKDC1 activator 42.5.
`Cc1[nH]c2ccccc2c1C(C#N)(C#N)C1C(=O)c2ccccc2C1=O` gave HKDC1 activator 57.1.
For CCc1nc2c(c(=O)c3ccccc3n2C)c(=O)n1-c1ccc(F)cc1 the results were HKDC1 activator 48.1.
For Cc1n[nH]c(=O)c2c(NC(=O)CSc3nnc(C4CC4)n3C)oc(C)c12 the results were HKDC1 activator 39.7.
For Nn1cnnc1N/N=C/c1cc(Br)cc(Br)c1O the results were HKDC1 activator -52.2*.
`C=CC1=C(C(=O)O)N2C(=O)C(NC(=O)Cc3ccccc3)C2SC1` (stereo not given) gave HKDC1 activator 40.2.
O=C(NC1=C(NC2CCS(=O)(=O)C2)C(=O)c2ccccc2C1=O)c1ccccc1 (stereo not given) was read as HKDC1 activator 53.0.
For Oc1ccc(/C=N/Nc2ccnc3cc(Cl)ccc23)c(O)c1O the results were HKDC1 activator 37.0.
Screening CC(C)(C)c1c(Cl)c(O)c(-c2ccccc2)c(=O)n1-c1ccccc1 returned HKDC1 activator 36.2.
Screening CC(=NNC(=S)N1CC2CCC(CC2)C1)c1ccncn1 returned HKDC1 activator -54.1*.
CCN(CC)C(=O)c1ccc(C(=O)c2c(C)cc(C)cc2C)cc1 was read as HKDC1 activator 39.3.
Screening COc1cc(C2c3c([nH]c(=O)[nH]c3=O)Nc3ccc4ccccc4c32)cc(OC)c1OC (stereo not given) returned HKDC1 activator 37.5.
`CCC(=O)OC1(C)C(=O)C2=COC(c3ccc(OC)cc3)=CC2=C(Br)C1=O` (stereo not given) gave HKDC1 activator 45.5.
`O=c1c2c3nc4ccccc4nc3n(-c3ccc4c(c3)OCCO4)c2ncn1C1CCCC1` gave HKDC1 activator 47.8.
For Cc1ccc(N=C2C(=S)N(c3ccc(C)cc3)C(=N)N2/N=C/c2ccc(Cl)cc2)cc1 the results were HKDC1 activator -119.5*.
Screening CCOc1ccc2c(ccc(/C=C/c3cc(C)c4cccnc4c3O)[n+]2C)c1 returned HKDC1 activator 46.4.
Screening Nc1nc(-c2cccc(Br)c2)cs1 returned HKDC1 activator -65.1*.
Screening CC(=O)Nc1ccc2cc3ccc(NC(C)=O)cc3nc2c1 returned HKDC1 activator 42.5.
For CC(NNC(=S)N1CCN(c2ccccn2)CC1)c1nccc2ccccc12 (stereo not given) the results were HKDC1 activator -41.9*.
For Cc1ccc(S(=O)(=O)/N=C2\C=C(Nc3cccc(C(=O)O)c3)C(=O)c3ccccc32)cc1 the results were HKDC1 activator 44.7.
Screening CCN=C1NN=C(c2ccc(C)cc2)CS1 returned HKDC1 activator -64.0*.
Cc1ccc(C)c(S(=O)(=O)Nc2cc(SCC(=O)O)c(O)c3ccccc23)c1 was read as HKDC1 activator 63.4.
O=C(O)c1cc(N2N=C(C(F)(F)F)/C(=C/C=C/c3ccco3)C2=O)ccc1Cl was read as HKDC1 activator 46.4.
For CNCc1ccccc1Sc1cc(O)ccc1O the results were HKDC1 activator 64.2.
Cc1ccc(NC(=O)CN2C(=O)S/C(=C/c3ccc(-c4cc(C(=O)O)ccc4C)o3)C2=O)cc1C was read as HKDC1 activator 43.0.
Screening O=C(O)c1ccccc1N=Nc1c(O)[nH]c2ccc([N+](=O)[O-])cc12 returned HKDC1 activator 37.1.
Cc1nc2c(c(=O)c3ccccc3n2C)c(=O)n1-c1ccccc1 was read as HKDC1 activator 50.7.
Screening COc1cc(/C=C2/C(=O)NN(c3ccc(Cl)c(Cl)c3)C2=O)cc([N+](=O)[O-])c1O returned HKDC1 activator 49.6.
COc1ccccc1N(C)S(=O)(=O)c1ccc(Cl)c(C(=O)NCC2(N(C)C)CCCCC2)c1 was read as HKDC1 activator 41.5.
`CCc1nc2sc3c(=O)[nH]cnc3c2c2c1CSC(C)(C)C2` gave HKDC1 activator 37.4.
`NC1=C(Cl)C(=O)c2ccc(S(N)(=O)=O)cc2C1=O` gave HKDC1 activator -133.9*.
For C=CCNC(=S)N/N=C(\C)c1ccccn1 the results were HKDC1 activator -43.5*.
Cc1ccc(S(=O)(=O)/N=C2\C=C(Nc3cccc(C(=O)O)c3)C(=O)c3ccccc32)c(C)c1 was read as HKDC1 activator 39.0.
`Oc1ccc(Br)cc1CNc1cccc2cccnc12` gave HKDC1 activator 40.5.
